Measured values: ChEMBL document CHEMBL1128250, “Structure-activity studies of 2,3,4,4a,5,9b-hexahydroindeno[1,2-c]pyridines as antispermatogenic agents for male contraception” (1995)
Several values for one entry are separate records, joined by “and”; a condition that tells them apart may be missing. Equal entries are not always repeated.

Legend:
[1] = tested on: Mus musculus; experiment: tested for its effect on mouse testes weight 3 days after single oral dose (1 mg/kg); assay type: functional, Testis
Summary of the method: (§1)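 Male CD-1 (ICR)BR outbred Swiss albino mice, 5/dose, given one oral gavage dose (10 mL/kg) on day 0 in 0.15 M acetate buffer pH 5, ethanol/Tween-20/water (3:7:90), or 1% Tween-20 in water; vehicle and positive-control groups in each assay. Killed by CO2 72 h later; testes weighed. Expressed as % reduction versus vehicle control; Dunnett's one-tailed t-test.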

[2] = tested on: Mus musculus; experiment: Tested for its effect on testes weight 3 days after single sub cutaneous dose (10 mg/kg); assay type: functional, Testis
Summary of the method: (§2)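 CD-1 outbred Swiss albino male mice, 5 per dose, single subcutaneous injection on day 0 at 10 mL/kg in ethanol/Tween-20/water (3:7:90). Killed 72 h later. Testes weighed and scored for spermatogenic index (0–6). Results are % reduction versus vehicle control. Each assay included a 30 mg/kg positive control. Dunnett's one-tailed t-test, p < 0.05. Oral versus sc route compared by ANOVA.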

[3] = tested on: Mus musculus; experiment: Effect on right testes weight single oral dose of 30 mg/kg was given and the change after 1 hr of dosing was observed; assay type: functional, Testis
Summary of the method: (§3)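 Male CD-1 outbred Swiss albino mice, single oral gavage in acetate buffer pH 5 (10 mL/kg), 3, 10 or 30 mg/kg, plus vehicle control. Killed on day 1, 3 or 14 after dosing (times are days, not hours). Testes removed, right and left weighed separately, sectioned for histology and scored on a 0–6 spermatogenic index. Body weight change recorded. Mean ± SEM, n = 5; p < 0.05 versus control.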

[4] = tested on: Mus musculus; experiment: Effect on right testes body weight single oral dose of 10 mg/kg was given and the change after 14 h of dosing was observed.; assay type: functional, Testis; summary of the method: as §3
[5] = tested on: Mus musculus; experiment: Effect on change in body weight single oral dose of 3 mg/kg was given and the change after 14 hr of dosing was observed.; assay type: functional; summary of the method: as §3
[6] = tested on: Mus musculus; experiment: Tested for its effect on spermatogenic index 3 days after single oral dose (30 mg/kg); assay type: functional
Summary of the method: (§4)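 CD-1 outbred Swiss albino male mice, 5 per dose, single gavage on day 0 at 10 mL/kg. Vehicle was 0.15 M acetate buffer pH 5, ethanol/Tween-20/water (3:7:90), or 1% Tween-20 in water. CO2 euthanasia 72 h later. Testes weighed and histologically scored (spermatogenic index 0–6). Values are % reduction versus the assay's vehicle control. Positive control was 30 mg/kg of the parent compound. Significance by Dunnett's one-tailed t-test, p < 0.05.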

[7] = tested on: Mus musculus; experiment: Effect on left testes body weight a single oral dose of 3 mg/kg was given and the change after 1 h of dosing was observed.; assay type: functional, Testis; summary of the method: as §3
[8] = tested on: Mus musculus; experiment: Effect on right testes weight single oral dose of 10 mg/kg was given and the change after 3 hr of dosing was observed.; assay type: functional, Testis; summary of the method: as §3
[9] = tested on: Mus musculus; experiment: Effect on left testes body weight single oral dose of 10 mg/kg was given and the change after 3 hr of dosing was observed.; assay type: functional, Testis; summary of the method: as §3
[10] = tested on: Mus musculus; experiment: Effect on left testes body weight single oral dose of 3 mg/kg was given and the change after 3 hr of dosing was observed.; assay type: functional, Testis; summary of the method: as §3
[11] = tested on: Mus musculus; experiment: Effect on left testes body weight single oral dose of 3 mg/kg was given and the change after 14 hr of dosing was observed.; assay type: functional, Testis; summary of the method: as §3
[12] = tested on: Mus musculus; experiment: Effect on spermatogenic index single oral dose of 3 mg/kg was given and the change after 1 hr of dosing was observed.; assay type: functional; summary of the method: as §3
[13] = tested on: Mus musculus; experiment: Effect on spermatogenic index single oral dose of 3 mg/kg was given and the change after 14 hr of dosing was observed; assay type: functional; summary of the method: as §3
[14] = tested on: Mus musculus; experiment: Effect on left testes weight single oral dose of 30 mg/kg was given and the change after 1 hr of dosing was observed.; assay type: functional, Testis; summary of the method: as §3
[15] = organism: Mus musculus; experiment: Tested for its effect on spermatogenic index 3 days after single sub cutaneous dose; assay type: functional; summary of the method: as §2
[16] = tested on: Mus musculus; experiment: Effect on right testes weight asingle oral dose of 3 mg/kg was given and the change after 14 hr of dosing was observed.; assay type: functional, Testis; summary of the method: as §3
[17] = tested on: Mus musculus; experiment: Effect on spermatogenic index single oral dose of 30 mg/kg was given and the change after 1 hr of dosing was observed.; assay type: functional; summary of the method: as §3
[18] = tested on: Mus musculus; experiment: Tested for its effect on mouse testes weight 3 days after single sub cutaneous dose (30 mg/kg); assay type: functional, Testis; summary of the method: as §2
[19] = tested on: Mus musculus; experiment: Effect on spermatogenic index single oral dose of 30 mg/kg was given and the change after 3 hr of dosing was observed.; assay type: functional; summary of the method: as §3
[20] = tested on: Mus musculus; experiment: Effect on right testes weight single oral dose of 30 mg/kg was given and the change after 14 hr of dosing was observed.; assay type: functional, Testis; summary of the method: as §3
[21] = tested on: Mus musculus; experiment: Effect on left testes body weight single oral dose of 10 mg/kg was given and the change after 1 h of dosing was observed.; assay type: functional, Testis; summary of the method: as §3
[22] = tested on: Mus musculus; experiment: Effect on right testes weight single oral dose of 3 mg/kg was given and the change after 3 hr of dosing was observed.; assay type: functional, Testis; summary of the method: as §3
[23] = tested on: Mus musculus; experiment: Effect on right testes weight single oral dose of 30 mg/kg was given and the change after 3 hr of dosing was observed.; assay type: functional, Testis; summary of the method: as §3
[24] = tested on: Mus musculus; experiment: tested for its effect on spermatogenic index 3 days after single sub cutaneous dose (10 mg/kg); assay type: functional
Summary of the method: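 CD-1 male mice, 5/dose, injected subcutaneously once (10 mL/kg) on day 0 in ethanol/Tween-20/water (3:7:90); vehicle and positive controls included. Killed by CO2 after 72 h; testes weighed and sectioned, with histology scored as a 0–6 spermatogenic index. Both read-outs given as % reduction from control; Dunnett's one-tailed t-test.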

[25] = tested on: Mus musculus; experiment: Tested for its effect on mouse testes weight 3 days after single oral dose (90 mg/kg); assay type: functional, Testis; summary of the method: as §4
[26] = tested on: Mus musculus; experiment: Tested for its effect on mouse testes weight 3 days after single oral dose (10 mg/kg); assay type: functional, Testis; summary of the method: as §4
[27] = tested on: Mus musculus; experiment: Tested for its effect on mouse testes weight 3 days after single sub cutaneous (10 mg/kg); assay type: functional, Testis; summary of the method: as §2
[28] = tested on: Mus musculus; experiment: Effect on right testes weight single oral dose of 3 mg/kg was given and the change after 1 hr of dosing was observed. Data are given as mean +/- SEM (N=5), P<0.05, compared to control; assay type: functional, Testis; summary of the method: as §3
[29] = tested on: Mus musculus; experiment: tested for its effect on testes weight 3 days after single oral dose (30 mg/kg); assay type: functional, Testis; summary of the method: as §1
[30] = tested on: Mus musculus; experiment: Effect on left testes body weight single oral dose of 10 mg/kg was given and the change after 14 hr of dosing was observed.; assay type: functional, Testis; summary of the method: as §3
[31] = tested on: Mus musculus; experiment: Tested for its effect on spermatogenic index 3 days after single oral dose (90 mg/kg); assay type: functional; summary of the method: as §4
[32] = tested on: Mus musculus; experiment: Tested for its effect on mouse testes weight 3 days after single oral dose (30 mg/kg); assay type: functional, Testis; summary of the method: as §4
[33] = tested on: Mus musculus; experiment: Effect on right testes weight single oral dose of 10 mg/kg was given and the change after 1 hr of dosing was observed.; assay type: functional, Testis; summary of the method: as §3
[34] = tested on: Mus musculus; experiment: Effect on change in body weight single oral dose of 10 mg/kg was given and the change after 14 hr of dosing was observed.; assay type: functional; summary of the method: as §3
[35] = tested on: Mus musculus; experiment: Effect on spermatogenic index single oral dose of 3 mg/kg was given and the change after 3 hr of dosing was observed.; assay type: functional; summary of the method: as §3
[36] = tested on: Mus musculus; experiment: Effect on left testes weight single oral dose of 30 mg/kg was given and the change after 3 hr of dosing was observed.; assay type: functional, Testis; summary of the method: as §3
[37] = tested on: Mus musculus; experiment: tested for its effect on spermatogenic index 3 days after single oral dose (3 mg/kg); assay type: functional
Summary of the method: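 Male CD-1 (ICR)BR outbred Swiss albino mice, 5/dose, single oral gavage dose (10 mL/kg) on day 0 in acetate buffer pH 5 or Tween-20-based vehicle; killed 72 h later. Testis cross-sections scored histologically on a 0–6 spermatogenic index (Sertoli only to >100 late spermatids/tubule). Reported as % reduction versus vehicle control; Dunnett's one-tailed t-test.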

Q: For `CCN1CC[C@H]2[C@H](c3ccc(C)cc3)c3cc(C)ccc3[C@H]2C1.Cl`, which Reduction [1] is on record?
A: The Reduction was 25%.

Q: And the Reduction [2]?
A: Its Reduction is -11%.

Q: What about the Testes weight [3] of the same compound?
A: The Testes weight was 93.9 mg.

Q: And the Testes weight [4]?
A: Its Testes weight is 104.8 mg.

Q: What about the “Change in body weight” value [5] of the same compound?
A: Its value is 3.62 g.

Q: What about the Reduction [6] of the same compound?
A: The Reduction was 50% and 39%.

Q: What about the Testes weight [7] of the same compound?
A: Its Testes weight is 96.9 mg.

Q: What about the Spermatogenic index [8] of the same compound?
A: The Spermatogenic index was 5.1.

Q: What about the Testes weight [8] of the same compound?
A: The Testes weight was 112.3 mg.

Q: What about the Testes weight [9] of the same compound?
A: Its Testes weight is 107.8 mg.

Q: What about the Testes weight [10] of the same compound?
A: Its Testes weight is 106.1 mg.

Q: And the Testes weight [11]?
A: The Testes weight was 119.3 mg.

Q: What about the Spermatogenic index [12] of the same compound?
A: The Spermatogenic index was 6.

Q: What about the Spermatogenic index [13] of the same compound?
A: The Spermatogenic index was 6.

Q: What about the Testes weight [14] of the same compound?
A: The Testes weight was 92.8 mg.

Q: And the Reduction [15]?
A: The Reduction was 0%.

Q: And the Testes weight [16]?
A: The Testes weight was 126.5 mg.

Q: And the Spermatogenic index [17]?
A: Its Spermatogenic index is 4.4.

Q: What about the Reduction [18] of the same compound?
A: Its Reduction is 14%.

Q: And the Spermatogenic index [19]?
A: Its Spermatogenic index is 3.

Q: And the Testes weight [20]?
A: Its Testes weight is 49.4 mg and 47.1 mg.

Q: What about the Testes weight [21] of the same compound?
A: Its Testes weight is 88.5 mg.

Q: And the Testes weight [22]?
A: The Testes weight was 112.6 mg.

Q: And the Testes weight [23]?
A: Its Testes weight is 81 mg.

Q: What about the Reduction [24] of the same compound?
A: Its Reduction is 41%.

Q: What about the Reduction [25] of the same compound?
A: The Reduction was 10%.

Q: And the Reduction [26]?
A: Its Reduction is 10%.

Q: What about the Reduction [27] of the same compound?
A: The Reduction was -3%.

Q: And the Testes weight [28]?
A: Its Testes weight is 104.9 mg.

Q: What about the Reduction [29] of the same compound?
A: Its Reduction is 43%.

Q: What about the Testes weight [30] of the same compound?
A: Its Testes weight is 101.6 mg.

Q: And the Reduction [31]?
A: The Reduction was -9%.

Q: And the Reduction [32]?
A: Its Reduction is 24%.

Q: And the Spermatogenic index [33]?
A: Its Spermatogenic index is 4.

Q: What about the Testes weight [33] of the same compound?
A: Its Testes weight is 88.2 mg.

Q: What about the “Change in body weight” value [34] of the same compound?
A: Its value is 3.18 g.

Q: And the Spermatogenic index [35]?
A: Its Spermatogenic index is 5.8.

Q: What about the Testes weight [36] of the same compound?
A: The Testes weight was 78.2 mg.

Q: And the Reduction [37]?
A: Its Reduction is 31%.
